Measured values as given in ChEMBL document CHEMBL1212693, “Dorsomorphin inhibits BMP signals required for embryogenesis and iron metabolism” (Nat Chem Biol, 2008).
Activity calls are given as the source filed them. The calls are words filed in the database; no cut-off is given here.

Tests used:
Danio rerio [1] = species on record: Danio rerio; assay: Inhibition of BMPR1 in zebrafish assessed as decrease in eve1 expression at 10 uM treated at 18-somite stage measured at 48 hrs
Mus musculus [2] = species on record: Mus musculus; assay: Inhibition of BMPR1-mediated Smad-5 phosphorylation in BMP2-stimulated mouse PASMC at 4 uM treated 30 mins before BMP2 challenge measured after 30 mins by immunoblot analysis
Outline: (§1)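 Wild-type mouse PASMCs were kept in RPMI with 0.5% FCS for 24 h. They were preincubated with compound or vehicle for 30 min, then stimulated for 30 min with recombinant BMP2, BMP4, BMP6 or BMP7 at 10 ng ml−1. Lysates in SDS buffer were immunoblotted with anti-phospho-SMAD1/5/8. Total SMAD1 and α-tubulin served as loading controls, and bands were quantified by phosphorimager.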

Mus musculus [3] = species on record: Mus musculus; assay: Inhibition of ALK2-mediated Id1 promoter activity in BMPR2 deficient mouse PASMC at 10 uM by immunoblot analysis
Outline: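 BMPR-II–deficient mouse PASMCs at 50% confluence co-transfected with Id1 promoter firefly luciferase (BRE-Luc, 0.3 µg), caALK2, caALK3 or caALK6 (0.6 µg), and pRL-TK Renilla (0.2 µg). Compound (4–10 µM) or vehicle added 1 h after transfection. Activity read as firefly/Renilla ratio by dual luciferase assay; n = 3, mean ± s.d.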

Mus musculus [4] = species on record: Mus musculus; assay: Inhibition of BMPR1-mediated Smad-8 phosphorylation in BMP6-stimulated mouse PASMC at 4 uM treated 30 mins before BMP6 challenge measured after 30 mins by immunoblot analysis; outline: as §1
[5] = (§2) Inhibition of BMPR1-mediated Smad-1 phosphorylation in BMP4-stimulated mouse PASMC treated 30 mins before BMP4 challenge measured after 30 mins by immunoblot analysis
Outline: (§3)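 Mouse PASMCs were held 24 h in 0.5% FCS RPMI, preincubated 30 min with a dose range of compound, then stimulated 30 min with BMP4. Phospho-SMAD1/5/8 and phospho-p38 were detected by immunoblot and quantitated by phosphorimager (RLU). IC50 was derived from a Hill plot of phospho-SMAD1/5/8 inhibition.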

Mus musculus [6] = species on record: Mus musculus; assay: as §2; outline: as §3
Danio rerio [7] = species on record: Danio rerio; assay: Inhibition of BMPR1 in zebrafish assessed as penetrance of mild embryonic axis dorsalization at 1 uM treated at 3 hrs post-fertilization measured at 48 hrs; set-up: scale not given: the % may be the effect or the level left
Outline: (§4)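 Compound added at the stated times and concentrations. Gross morphology scored visually at up to 48 h.p.f. for dorsalization of the embryonic axis.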

[8] = Inhibition of Sprague-Dawley rat AMPK assessed as inhibition of [33P]ATP utilization after 30 mins by scintillation counting
Hep 3B2 = assay: Inhibition of BMPR1-mediated hepcidin mRNA expression in IL6-stimulated human Hep3B cells at 10 uM treated 30 mins before IL6 challenge measured after 6 hrs by qRT-PCR analysis; assay type: cell-based
Outline: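 Hep3B cells were incubated in α-MEM with 1% FCS for 6 h, with human IL-6 (100 ng ml−1) or without, together with compound or vehicle. After Trizol RNA extraction, hepcidin and Id1 mRNA were quantified by qRT-PCR. Values were normalised to 18S rRNA or β-actin mRNA, and measurements were in triplicate.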

Mus musculus [9] = species on record: Mus musculus; assay: Inhibition of ALK3-mediated Smad-8 phosphorylation in BMPR2 deficient mouse PASMC at 10 uM by immunoblot analysis
Outline: (§5)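 BMPR-II–deficient mouse PASMCs (RPMI, 10% FBS) transiently transfected with constitutively active ALK2, ALK3 or ALK6 cDNA, or plasmid-only control. Incubated with or without compound (10 µM). Extracts lysed in SDS buffer, run on SDS-PAGE and immunoblotted for phospho-SMAD1/5/8; quantitated by phosphorimager.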

Danio rerio [10] = species on record: Danio rerio; assay: Inhibition of BMPR1 in zebrafish assessed as penetrance of normal embryonic axis dorsalization at 0.5 uM treated at 3 hrs post-fertilization measured at 48 hrs; set-up: scale not given: the % may be the effect or the level left
Mus musculus [11] = species on record: Mus musculus; assay: Inhibition of BMPR1-mediated Smad-1 phosphorylation in BMP7-stimulated mouse PASMC at 4 uM treated 30 mins before BMP7 challenge measured after 30 mins by immunoblot analysis; outline: as §1
Mus musculus [12] = species on record: Mus musculus; assay: Inhibition of ALK6-mediated Smad-5 phosphorylation in BMPR2 deficient mouse PASMC at 10 uM by immunoblot analysis; outline: as §5
Danio rerio [13] = species on record: Danio rerio; assay: Inhibition of BMPR1 in zebrafish assessed as penetrance of moderate embryonic axis dorsalization at 10 uM treated at 2 to 4 hrs post-fertilization measured at 48 hrs; set-up: scale not given: the % may be the effect or the level left; outline: as §4
Mus musculus [14] = species on record: Mus musculus; assay: Inhibition of BMPR1-mediated Smad-5 phosphorylation in BMP4-stimulated mouse PASMC at 100 to 200 ng/ml treated 30 mins before BMP4 challenge measured after 30 mins by immunoblot analysis
Outline: (§6)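 Mouse PASMCs were held 24 h in RPMI with 0.5% FCS. They were preincubated 30 min with test agent, noggin or vehicle, then exposed to recombinant BMP4 for 30 min. SDS lysates were immunoblotted for phospho-SMAD1/5/8 and bands quantified by phosphorimager. Dose-dependence was fitted as a Hill plot.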

Danio rerio [15] = species on record: Danio rerio; assay: Inhibition of BMPR1 in zebrafish assessed as penetrance of mild embryonic axis dorsalization at 2 uM treated at 3 hrs post-fertilization measured at 48 hrs; set-up: scale not given: the % may be the effect or the level left; outline: as §4
Danio rerio [16] = species on record: Danio rerio; assay: Inhibition of BMPR1 in zebrafish assessed as penetrance of moderate embryonic axis dorsalization at 10 uM treated continuously from 10 hrs post-fertilization measured at 48 hrs; set-up: scale not given: the % may be the effect or the level left; outline: as §4
Danio rerio [17] = species on record: Danio rerio; assay: Inhibition of BMPR1 in zebrafish assessed as severity of embryonic axis dorsalization at 10 uM treated at 2 to 6 hrs post-fertilization measured at 48 hrs; set-up: scale not given: the % may be the effect or the level left
Danio rerio [18] = species on record: Danio rerio; assay: Inhibition of BMPR1 in zebrafish assessed as penetrance of normal embryonic axis dorsalization at 10 uM treated at 3 hrs post-fertilization measured at 48 hrs; set-up: scale not given: the % may be the effect or the level left
Danio rerio [19] = species on record: Danio rerio; assay: Inhibition of BMPR1 in zebrafish assessed as severity of embryonic axis dorsalization at 7.5 uM treated at 3 hrs post-fertilization measured at 48 hrs; set-up: scale not given: the % may be the effect or the level left
Danio rerio [20] = species on record: Danio rerio; assay: Toxicity in zebrafish assessed as mortality at 0.2 to 10 uM; assay type: organism-based; settings: in vivo
Danio rerio [21] = species on record: Danio rerio; assay: Inhibition of BMPR1 in zebrafish assessed as penetrance of moderate embryonic axis dorsalization at 10 uM treated continuously from 4 hrs post-fertilization measured after 48 hrs; set-up: scale not given: the % may be the effect or the level left; outline: as §4
Mus musculus [22] = species on record: Mus musculus; assay: Inhibition of BMPR1-mediated MAPK p38 phosphorylation in BMP4-stimulated mouse PASMC at 100 to 200 ng/ml treated 30 mins before BMP4 challenge measured after 30 mins by immunoblot analysis
Outline: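 Mouse PASMCs were serum-reduced 24 h in 0.5% FCS RPMI, pretreated 30 min with noggin or vehicle, then given BMP4 for 30 min. Lysates in SDS buffer were immunoblotted for phospho-SMAD1/5/8 and phospho-MAPK p38, and signals were quantitated by phosphorimager.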

Danio rerio [23] = species on record: Danio rerio; assay: Inhibition of BMPR1 in zebrafish assessed as penetrance of normal embryonic axis dorsalization at 10 uM treated continuously from 2 hrs post-fertilization measured after 48 hrs; set-up: scale not given: the % may be the effect or the level left
[24] = (§7) Inhibition of BMPR1-mediated Smad-5 phosphorylation in BMP4-stimulated mouse PASMC treated 30 mins before BMP4 challenge measured after 30 mins by immunoblot analysis; outline: as §6
Mus musculus [25] = species on record: Mus musculus; assay: as §7; outline: as §6
Danio rerio [26] = species on record: Danio rerio; assay: Inhibition of BMPR1 in zebrafish assessed as penetrance of mild embryonic axis dorsalization at 5 uM treated at 3 hrs post-fertilization measured at 48 hrs; set-up: scale not given: the % may be the effect or the level left; outline: as §4

Q: For `c1cc(-c2cnn3cc(-c4ccc(OCCN5CCCCC5)cc4)cnc23)ccn1` [DORSOMORPHIN], which inhibition (Danio rerio [1]) is on record?
A: Active

Q: And the inhibition (Mus musculus [2])?
A: Active

Q: And the inhibition (Mus musculus [3])?
A: Dose-dependent effect

Q: What about the inhibition (Mus musculus [4]) of the same compound?
A: Active

Q: And the IC50 [5]?
A: 470 nM

Q: And the inhibition (Mus musculus [6])?
A: Dose-dependent effect

Q: What about the Activity (Danio rerio [7]) of the same compound?
A: 0%

Q: And the Ki [8]?
A: 10000 nM

Q: And the inhibition (Hep 3B2)?
A: Active

Q: What about the inhibition (Mus musculus [9]) of the same compound?
A: Active

Q: And the Activity (Danio rerio [10])?
A: 100%

Q: And the inhibition (Mus musculus [11])?
A: Active

Q: What about the inhibition (Mus musculus [12]) of the same compound?
A: Active

Q: And the Activity (Danio rerio [13])?
A: 90%

Q: What about the inhibition (Mus musculus [14]) of the same compound?
A: Active

Q: And the Activity (Danio rerio [15])?
A: 0%

Q: What about the Activity (Danio rerio [16]) of the same compound?
A: 0%

Q: And the Activity (Danio rerio [17])?
A: 39%

Q: And the Activity (Danio rerio [18])?
A: 0%

Q: What about the Activity (Danio rerio [19]) of the same compound?
A: 100%

Q: What about the Activity (Danio rerio [20]) of the same compound?
A: Non-toxic

Q: What about the Activity (Danio rerio [21]) of the same compound?
A: 100%

Q: What about the inhibition (Mus musculus [22]) of the same compound?
A: Active

Q: And the Activity (Danio rerio [23])?
A: 0%

Q: And the IC50 [24]?
A: 470 nM

Q: What about the inhibition (Mus musculus [25]) of the same compound?
A: Dose-dependent effect

Q: What about the Activity (Danio rerio [26]) of the same compound?
A: 19%
